PubChem BioAssay AID588392 (Broad Institute, 2011)
Where “and” joins values, the source holds several entries; their conditions need not be identical. Identical values can stand only once.

Each compound was assayed against Scavenger receptor class B member 1 (Mus musculus) (UniProt Q61009) (assay: SR-BI-mediated DiI-HDL uptake inhibitors, dose response, ldlA[mSR-BI] CHO cells, powder samples, set 2 (AID 588392)). Conditions: DiI-HDL uptake fluorescence, 3 h;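 active = compounds lowering labeled HDL uptake with a fitted AC50 at most ten times their top tested dose (actives reach about 20 µM in these data); inconclusive = flat partial inhibition of 30 to 70 percent, or poor fit; inactive = the rest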.
How it was run: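 assay system = SR-BI-overexpressing LDLR-null CHO cells | medium = Ham's F12 with 0.5% fatty acid-free BSA, 25 mM HEPES pH 7.4 | schedule = cell plating overnight before assay, 3 h DiI-HDL uptake at 37 °C | detection = DiI fluorescence, ex 550/em 595 nm, bottom read | control set = DMSO as neutral control, BLT-1 (1 µM) as positive control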

Sequence of Scavenger receptor class B member 1 (Mus musculus) (Q61009 whole entry, looked up): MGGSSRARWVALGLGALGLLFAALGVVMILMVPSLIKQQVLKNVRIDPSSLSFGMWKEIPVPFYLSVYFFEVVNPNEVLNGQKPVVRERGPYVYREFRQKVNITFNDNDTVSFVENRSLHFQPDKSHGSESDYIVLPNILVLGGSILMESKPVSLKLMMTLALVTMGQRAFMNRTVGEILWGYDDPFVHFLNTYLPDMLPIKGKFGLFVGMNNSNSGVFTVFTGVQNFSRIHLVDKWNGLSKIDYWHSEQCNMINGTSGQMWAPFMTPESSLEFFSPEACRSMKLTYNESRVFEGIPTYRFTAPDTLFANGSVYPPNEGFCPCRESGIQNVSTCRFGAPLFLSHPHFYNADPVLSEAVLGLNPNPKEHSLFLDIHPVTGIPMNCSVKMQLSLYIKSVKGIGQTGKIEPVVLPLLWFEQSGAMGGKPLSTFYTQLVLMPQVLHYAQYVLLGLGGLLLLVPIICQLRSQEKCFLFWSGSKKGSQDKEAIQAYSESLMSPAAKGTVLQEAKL

AC50, active:
O=C(CN(C(=O)Cn1nnc(-c2ccc3c(c2)OCO3)n1)C1CCCCC1)NC1CCCC1 0.0126 µM
CC(C(=O)NC1CCCC1)N(C(=O)Cn1nnc(-c2ccccc2F)n1)C1CCCCC1 (centres undefined) 0.617 µM
CC(C(=O)NC1CCCC1)N(C(=O)Cn1nnc(-c2cccc(F)c2)n1)C1CCCCC1 (centres undefined) 0.379 µM
CC(C(=O)NC1CCCC1)N(C(=O)Cn1nnc(-c2ccc(F)cc2)n1)C1CCCCC1 (centres undefined) 0.125 µM
CC(C(=O)NC1CCCC1)N(C(=O)Cn1nnc(-c2ccc(Cl)cc2)n1)C1CCCCC1 (centres undefined) 0.275 µM
O=C(Nc1nc(-c2ccc3c(c2)CCN3C(=O)C2CC2)cs1)c1ccco1 0.186 µM
CCCCCCC1CCC/C1=N\NC(N)=S (centres undefined) 0.0071 µM
COc1ccc(-c2nnn(CC(=O)N(C3CCCCC3)C(C)C(=O)NC3CCCC3)n2)cc1OC (centres undefined) 0.0725 µM
CC(C(=O)NC1CCCC1)N(C(=O)Cn1nnc(-c2ccc3c(c2)OCO3)n1)C1CCCCC1 (centres undefined) 0.0243 µM
CCC(=O)N1CCc2cc(-c3csc(NC(=O)c4cccc(OC)n4)n3)ccc21 0.528 µM
CCC(=O)N1CCc2cc(-c3cnc(NC(C)=O)[nH]3)ccc21 1.7 µM
COc1cccc(-c2nnn(CC(=O)N(C3CCCCC3)C(C)C(=O)NC3CCCC3)n2)c1 (centres undefined) 0.18 µM
CCC(=O)N1CCc2cc(-c3cnc(NC(=O)c4ccco4)[nH]3)ccc21 10.1 µM
COc1ccc(-c2cc(CC(=O)N(C3CCCCC3)C(C)C(=O)NC3CCCC3)no2)cc1OC (centres undefined) 0.0154 µM
CCC(=O)N1CCc2cc(-c3csc(NC(=O)c4cc(OC)cc(OC)c4)n3)ccc21 0.00433 µM
CCC(=O)N1CCc2cc(-c3coc(N)n3)ccc21 20 µM
CCC(=O)N1CCc2cc(-c3csc(NC(=O)c4cccc(OC)c4)n3)ccc21 0.0399 µM
CCC(=O)N1CCc2cc(-c3coc(NC(=O)c4ccco4)n3)ccc21 18.9 µM
CC(C(=O)NC1CCCC1)N(C(=O)Cn1nnc(-c2ccccc2Cl)n1)C1CCCCC1 (centres undefined) 3.81 µM
CS(=O)(=O)N1CCc2cc(-c3csc(NC(=O)c4ccco4)n3)ccc21 0.386 µM
CCC(=O)N1CCc2cc(-c3csc(NC(=O)c4ccco4)n3)ccc21 0.0537 µM
CC(C)C(=O)N1CCc2cc(-c3csc(NC(=O)c4ccco4)n3)ccc21 0.238 µM
Cc1ccc(-c2nnn(CC(=O)N(C3CCCCC3)C(C)C(=O)NC3CCCC3)n2)cc1 (centres undefined) 0.493 µM
CCC(=O)N1CCc2cc(-c3csc(NC(=O)c4cccc(OC(F)(F)F)c4)n3)ccc21 0.0408 µM
COc1ccc(-c2nnn(CC(=O)N(CC(=O)NC3CCCC3)C3CCCCC3)n2)cc1OC 0.00898 µM
COC(=O)N1CCc2cc(-c3csc(NC(=O)c4ccco4)n3)ccc21 6.84 µM
O=C(Nc1nc(-c2ccc3c(c2)CCN3)cs1)c1ccco1 0.0447 µM
CCC(=O)N1CCc2cc(-c3csc(NC(=O)c4ccc(F)c(OC)c4)n3)ccc21 0.038 µM
C[C@@H]1CN([C@H](C)CO)C(=O)c2cc(NC(=O)Cc3cn(C)c4ccccc34)ccc2O[C@H]1CN(C)S(=O)(=O)c1ccc(Cl)cc1 0.081 µM and 0.268 µM
